Values after ≈ are worked out from the molar mass of the structure shown.

The subject of experiment [1] is Candida albicans. As to the kind of experiment: Effect on sterol composition in Candida albicans isolate 14 expressing wild type erg11 and erg5 assessed as ergosterol level after 2 hrs by gas chromatography. Further details: concentration or dose not given beside the values. The format is functional.
In experiment [2] the test system is Candida albicans. As to the kind of experiment: Effect on sterol composition in Candida albicans isolate 14 expressing wild type erg11 and erg5 assessed as eburicol level after 2 hrs by gas chromatography. It counts as functional.
The subject of experiment [3] is Candida albicans. Kind of experiment: Effect on sterol composition in Candida albicans isolate 108 harboring erg11 and erg5 double mutant assessed as 4,14alpha-Dimethylcholesta-8,24-dienol level after 2 hrs by gas chromatography. The format is functional.
Experiment [4] deals with Candida albicans. Kind of experiment: Effect on sterol composition in Candida albicans isolate 108 harboring erg11 and erg5 double mutant assessed as zymosterol level after 2 hrs by gas chromatography. The format is functional.
In experiment [5] the test system is Candida albicans. Kind of experiment: Antifungal activity against Candida albicans isolate 177 after 48 hrs by broth microdilution method. The settings on record: isolate 177, 48 h. The format is functional. The method in brief:
(§1)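 CLSI M27-A2 broth dilution in RPMI 1640 buffered with 0.165 M MOPS (pH 7), 37°C, for azoles (fluconazole, voriconazole, itraconazole, ketoconazole, clotrimazole). For amphotericin B, the MIC is the lowest concentration with complete growth inhibition.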
Background: Dilution methods test growth across graded concentrations, often in twofold steps.

In experiment [6] the test system is Candida albicans. As to the kind of experiment: Effect on sterol composition in Candida albicans isolate 108 harboring erg11 and erg5 double mutant assessed as obtusifoliol level after 2 hrs by gas chromatography. It counts as functional. Further details: concentration or dose not given beside the values.
Experiment [7] deals with Candida albicans. Kind of experiment: Antifungal activity against Candida albicans isolate 14 after 48 hrs by broth microdilution method. It counts as functional. The note with it: isolate 14, 48 h. In outline: as §1
Experiment [8] deals with Candida albicans. As to the kind of experiment: Effect on sterol composition in Candida albicans isolate 108 harboring erg11 and erg5 double mutant assessed as ergosta 5,7-dienol level after 2 hrs by gas chromatography. It counts as functional. The arrangement: concentration or dose not given beside the values.
In experiment [9] the test system is Candida albicans. Kind of experiment: Effect on sterol composition in Candida albicans isolate 14 expressing wild type erg11 and erg5 assessed as obtusifoliol level after 2 hrs by gas chromatography. The arrangement: concentration or dose not given beside the values. It counts as functional.
Experiment [10] concerns Candida albicans. Kind of experiment: Antifungal activity against Candida albicans isolate 6 after 48 hrs by broth microdilution method. The format is functional. The note with it: isolate 6, 48 h. The method in brief:
as §1

In experiment [11] the test system is Candida albicans. As to the kind of experiment: Antifungal activity against Candida albicans isolate 14 after 48 hrs by broth microdilution method in presence of 10 uM of efflux pump inhibitor FK506. It counts as functional. The settings on record: isolate 14, 48 h. In outline: (§2)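 Doubling dilutions of azole with a fixed 10 μM FK506 in microtiter wells in MOPS-buffered RPMI 1640 (pH 7). Read visually after 48 h at 37°C. The MIC is the lowest azole concentration giving at least 80% growth inhibition versus control wells.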

Experiment [12] relates to Candida albicans. As to the kind of experiment: Effect on sterol composition in Candida albicans isolate 14 expressing wild type erg11 and erg5 assessed as 14 -Methylergosta-8,24(28)-dien-3beta,6alpha-diol level after 2 hrs by gas chromatography. The format is functional. Further details: concentration or dose not given beside the values.
Experiment [13] has as its system Candida albicans. Kind of experiment: Effect on sterol composition in Candida albicans isolate 14 expressing wild type erg11 and erg5 assessed as lanosterol level after 2 hrs by gas chromatography. It counts as functional.
For experiment [14], the system named is Candida albicans. As to the kind of experiment: Antifungal activity against Candida albicans isolate 108 harboring erg11 and erg5 double mutant after 48 hrs by broth microdilution method in presence of 10 uM of efflux pump inhibitor FK506. The format is functional. The note with it: isolate 108, 48 h. The method in brief:
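C. albicans clinical isolate grown in RPMI 1640 buffered with 0.165 M MOPS (pH 7). Azole MICs by CLSI M27-A2 broth microdilution, with doubling drug dilutions plus a fixed 10 μM FK506. Plates incubated 48 h at 37°C and read visually. MIC taken as the lowest azole concentration giving at least 80% growth inhibition versus control wells.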

The test system of experiment [15] is Candida albicans. As to the kind of experiment: Antifungal activity against Candida albicans isolate 6 after 48 hrs by broth microdilution method in presence of 10 uM of efflux pump inhibitor FK506. It counts as functional. The method in brief:
as §2

In experiment [16] the test system is Candida albicans. Kind of experiment: Antifungal activity against Candida albicans isolate 108 harboring erg11 and erg5 double mutant after 48 hrs by broth microdilution method. The settings on record: isolate 108, 48 h. It counts as functional. In outline: as §1
Experiment [17] has as its system Candida albicans. Kind of experiment: Effect on sterol composition in Candida albicans isolate 108 harboring erg11 and erg5 double mutant assessed as lanosterol level after 2 hrs by gas chromatography. The format is functional. Further details: concentration or dose not given beside the values.
The test system of experiment [18] is Candida albicans. As to the kind of experiment: Antifungal activity against Candida albicans isolate 177 after 48 hrs by broth microdilution method in presence of 10 uM of efflux pump inhibitor FK506. The note with it: isolate 177, 48 h. The format is functional. In outline: as §2
In experiment [19] the test system is Candida albicans. As to the kind of experiment: Effect on sterol composition in Candida albicans isolate 108 harboring erg11 and erg5 double mutant eburicol level after 2 hrs by gas chromatography. It counts as functional. Further details: concentration or dose not given beside the values.
For experiment [20], the system named is Candida albicans. As to the kind of experiment: Effect on sterol composition in Candida albicans isolate 108 harboring erg11 and erg5 double mutant assessed as 14alpha-Methylfecosterol level after 2 hrs by gas chromatography. The format is functional.
Experiment [21] relates to Candida albicans. Kind of experiment: Effect on sterol composition in Candida albicans isolate 108 harboring erg11 and erg5 double mutant assessed as 14 -Methylergosta-8,24(28)-dien-3beta,6alpha-diol level after 2 hrs by gas chromatography. The format is functional.
In experiment [22] the test system is Candida albicans. Kind of experiment: Antifungal activity against Candida albicans isolate 14 after 48 hrs by Etest. The note with it: isolate 14, 48 h.
Experiment [23] relates to Candida albicans. Kind of experiment: microbe, parasite or virus in culture. The settings on record: isolate 177, 48 h.
Experiment [24] relates to Candida albicans. Kind of experiment: Ratio of MIC for Candida albicans isolate 108 harboring erg11 and erg5 double mutant to MIC for Candida albicans isolate14 expressing wild type erg11 and erg 5 enzyme. The format is functional.
Experiment [25] has as its system Candida albicans. As to the kind of experiment: Antifungal activity against Candida albicans isolate 108 harboring erg11 and erg5 double mutant after 48 hrs by Etest. The format is functional. The settings on record: isolate 108, 48 h.
For experiment [26], the system named is Candida albicans. Kind of experiment: Ratio of MIC for Candida albicans isolate 108 harboring erg11 and erg5 double mutant to MIC for Candida albicans isolate 6 expressing wild type erg11 and erg 5 enzyme. It counts as functional.
The test system of experiment [27] is Candida albicans. Kind of experiment: Ratio of MIC for Candida albicans isolate 108 harboring erg11 and erg5 double mutant to MIC for Candida albicans isolate 177 expressing wild type erg11 and erg 5 enzyme. The format is functional.
Experiment [28] deals with Candida albicans. Kind of experiment: Antifungal activity against Candida albicans isolate 6 after 48 hrs by Etest. The settings on record: isolate 6, 48 h.
For experiment [29], the system named is Candida albicans. Kind of experiment: Effect on sterol composition in Candida albicans isolate 108 harboring erg11 and erg5 double mutant assessed as 4,4-Dimethylcholesta-8,14,24-trienol level after 2 hrs by gas chromatography. The format is functional.

Regarding `OC(Cn1cncn1)(Cn1cncn1)c1ccc(F)cc1F` [FLUCONAZOLE], the Activity in the experiment on Candida albicans [1] was determined as 45.5%; in the experiment with Candida albicans [2], 4.1%; with Candida albicans [3] it was 5.5%; with Candida albicans [4], 1.4%; with Candida albicans [6], 25.7%; in the experiment on Candida albicans [8], 57.1%. Moreover, the Activity in the experiment on Candida albicans [9] turned out to be 25%; in the experiment on Candida albicans [12], 25.4%; in the experiment with Candida albicans [13] it was 25%; in the experiment on Candida albicans [15], 1 µg/mL; in the experiment with Candida albicans [17] it was 25.7%; in the experiment with Candida albicans [19], 0.9%. For the same compound, the Activity in the experiment with Candida albicans [20] was 9.4%. Besides, the MIC worked out at 256 µg/mL (≈ 836 µM) in the experiment on Candida albicans [5]; 1 µg/mL (≈ 3.27 µM) against Candida albicans [7]; 256 µg/mL (≈ 836 µM) against Candida albicans [10]; 1 µg/mL in the experiment with Candida albicans [11]; 16 µg/mL in the experiment on Candida albicans [14]; 64 µg/mL (≈ 209 µM) against Candida albicans [16]. For the same compound, the MIC with Candida albicans [18] worked out at 0.5 µg/mL.
As to `CC(=O)N1CCN(c2ccc(OCC3COC(Cn4ccnc4)(c4ccc(Cl)cc4Cl)O3)cc2)CC1` (stereo unspecified) [KETOCONAZOLE], the Activity with Candida albicans [1] was 36.4%; with Candida albicans [6], 20.3%; in the experiment on Candida albicans [8], 24.4%; with Candida albicans [9], 26.4%; in the experiment with Candida albicans [12], 37.2%; with Candida albicans [13], 26.4%. Moreover, the Activity is given as 20.3% with Candida albicans [17], 10.2% in the experiment with Candida albicans [19] and 45.1% with Candida albicans [21]. For the same compound, the MIC against Candida albicans [5] was found to be 16 µg/mL (≈ 30.1 µM); against Candida albicans [7] it was 0.0625 µg/mL (≈ 0.118 µM); against Candida albicans [10] it was 16 µg/mL (≈ 30.1 µM); against Candida albicans [16], 1 µg/mL (≈ 1.88 µM).
With `Clc1ccccc1C(c1ccccc1)(c1ccccc1)n1ccnc1` [CLOTRIMAZOLE], the Activity in the experiment with Candida albicans [1] is reported as 30%; in the experiment on Candida albicans [6], 16.4%; in the experiment on Candida albicans [8] it was 42.6%; in the experiment with Candida albicans [9], 35%; in the experiment with Candida albicans [12] it was 35%; in the experiment on Candida albicans [13] it was 35%. In addition, the Activity in the experiment with Candida albicans [17] was 16.4%; with Candida albicans [19], 8.2%; in the experiment on Candida albicans [21] it was 32.8%. The MIC was determined as 1 µg/mL (≈ 2.9 µM) with Candida albicans [5], 0.0625 µg/mL (≈ 0.181 µM) against Candida albicans [7], 1 µg/mL (≈ 2.9 µM) in the experiment on Candida albicans [10] and 2 µg/mL (≈ 5.8 µM) against Candida albicans [16].
Regarding `C[C@@H]1[C@H](O)[C@@H](C)/C=C/C=C/C=C/C=C/C=C/C=C/C=C/[C@H](O[C@@H]2O[C@H](C)[C@@H](O)[C@H](N)[C@@H]2O)C[C@@H]2O[C@](O)(C[C@@H](O)C[C@@H](O)[C@H](O)CC[C@@H](O)C[C@@H](O)CC(=O)O[C@H]1C)C[C@H](O)[C@H]2C(=O)O` [AMPHOTERICIN B], the MIC in the experiment with Candida albicans [22] was 0.25 µg/mL (≈ 0.271 µM); in the experiment with Candida albicans [23], 0.25 µg/mL (≈ 0.271 µM); in the experiment with Candida albicans [25], 4 µg/mL (≈ 4.33 µM); with Candida albicans [28] it was 0.25 µg/mL (≈ 0.271 µM). Also, the Ratio in the experiment with Candida albicans [24], in the experiment with Candida albicans [26] and in the experiment on Candida albicans [27] was 8 each time.
As to `CCC(C)n1ncn(-c2ccc(N3CCN(c4ccc(OCC5COC(Cn6cncn6)(c6ccc(Cl)cc6Cl)O5)cc4)CC3)cc2)c1=O` (stereo unspecified) [ITRACONAZOLE], the Activity in the experiment with Candida albicans [1] was found to be 33%; in the experiment on Candida albicans [6], 16.7%; in the experiment on Candida albicans [8], 25%; with Candida albicans [9], 29%; in the experiment on Candida albicans [12], 38%; in the experiment with Candida albicans [13], 29%. Moreover, the figures for the Activity in the experiment with Candida albicans [17], in the experiment with Candida albicans [19] and in the experiment on Candida albicans [21] were 16.7%, 8.3% and 50%, respectively. Also, the MIC in the experiment on Candida albicans [5] worked out at 16 µg/mL (≈ 22.7 µM); with Candida albicans [7], 0.0625 µg/mL (≈ 0.0886 µM); in the experiment on Candida albicans [10] it was 16 µg/mL (≈ 22.7 µM); against Candida albicans [16], 2 µg/mL (≈ 2.83 µM).
Regarding `C[C@@H](c1ncncc1F)[C@](O)(Cn1cncn1)c1ccc(F)cc1F` [VORICONAZOLE], the Activity in the experiment on Candida albicans [1] is reported as 47.3%; with Candida albicans [3], 7.2%; with Candida albicans [6], 29.5%; in the experiment on Candida albicans [8], 27.4%; in the experiment with Candida albicans [9] it was 24.1%; in the experiment with Candida albicans [12], 28.6%. Moreover, the Activity in the experiment with Candida albicans [13] is recorded as 24.1%; in the experiment on Candida albicans [29] it was 3.4%; in the experiment with Candida albicans [17], 29.5%; in the experiment with Candida albicans [19] it was 9.4%; with Candida albicans [21], 10.4%; with Candida albicans [20] it was 12.7%. Moreover, the MIC was 16 µg/mL (≈ 45.8 µM) with Candida albicans [5]; 0.0625 µg/mL (≈ 0.179 µM) against Candida albicans [7]; 16 µg/mL (≈ 45.8 µM) against Candida albicans [10]; below 0.0625 µg/mL with Candida albicans [11]; 4 µg/mL with Candida albicans [14]; below 0.0625 µg/mL in the experiment with Candida albicans [15] (Candida albicans, isolate 6, 48 h). In addition, the MIC against Candida albicans [16] is 8 µg/mL (≈ 22.9 µM); with Candida albicans [18] it was below 0.0625 µg/mL.

The values are drawn from ChEMBL document CHEMBL1649311, “A clinical isolate of Candida albicans with mutations in ERG11 (encoding sterol 14alpha-demethylase) and ERG5 (encoding C22 desaturase) is cross resistant to azoles and amphotericin B” (2010).
